# From ChEMBL document CHEMBL1123924, “Structure-activity studies of antagonists of luteinizing hormone-releasing hormone with emphasis on the amino-terminal region” (1987)
# Residues, ends and D or L forms follow the SMILES beside them.
# Assays:
# Format in all cases: functional
# [1] = species on record: Rattus norvegicus; test: Antiovulatory activity was expressed as the percentage of 10 rats blocked at a dose 1.5 ug.
# Summary of the method: (§1)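 Sprague-Dawley rats given peptide by subcutaneous injection at noon on the day of proestrus, in 40% propane-1,2-diol–0.9% saline vehicle. Oviducts examined for ova the following day.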
# [2] = species on record: Rattus norvegicus; test: Antiovulatory activity was expressed as the percentage of 9 rats blocked at a dose 3 ug.; summary of the method: as §1
# [3] = species on record: Rattus norvegicus; test: Antiovulatory activity was expressed as the percentage of 11 rats blocked at a dose 1 ug.; summary of the method: as §1
# [4] = species on record: Rattus norvegicus; test: Antiovulatory activity was expressed as the percentage of 9 rats blocked at a dose 7.5 ug.; summary of the method: as §1
# [5] = species on record: Rattus norvegicus; test: Antiovulatory activity was expressed as the percentage of 8 rats blocked at a dose 3 ug.; summary of the method: as §1
# [6] = species on record: Rattus norvegicus; test: Antiovulatory activity was expressed as the percentage of 9 rats blocked at a dose 1 ug.; summary of the method: as §1
# [7] = species on record: Rattus norvegicus; test: Antiovulatory activity was expressed as the percentage of 9 rats blocked at a dose 0.5 ug.; summary of the method: as §1
# [8] = species on record: Rattus norvegicus; test: Antiovulatory activity was expressed as the percentage of 12 rats blocked at a dose 0.5 ug.; conditions: in the assay text read “14 rats” for “12 rats”; summary of the method: as §1
# [9] = species on record: Rattus norvegicus; test: Antiovulatory activity was expressed as the percentage of 13 rats blocked at a dose 1 ug.; summary of the method: as §1
# [10] = species on record: Rattus norvegicus; test: Antiovulatory activity was expressed as the percentage of 11 rats blocked at a dose 0.5 ug.; summary of the method: as §1
structure (smiles),measurement,setting,value
CC(=O)N[C@H](Cc1ccc(Cl)cc1)C(=O)N[C@H](Cc1ccc(Cl)cc1)C(=O)N[C@H](Cc1c[nH]c2ccccc12)C(=O)N[C@@H](CO)C(=O)N[C@@H](Cc1ccc(O)cc1)C(=O)N[C@H](CCCN=C(N)N)C(=O)N[C@@H](CC(C)C)C(=O)N[C@@H](CCCN=C(N)N)C(=O)N1CCC[C@H]1C(=O)N[C@H](C)C(N)=O (HELM PEPTIDE1{[ac].[O=C([C@@H](Cc1ccc(Cl)cc1)N[*:1])[*:2]].[O=C([C@@H](Cc1ccc(Cl)cc1)N[*:1])[*:2]].[dW].S.Y.[dR].L.R.P.[dA].[am]}$$$$V2.0),Antiovulatory activity,[1],10%
same,Antiovulatory activity,[2],67%
CC(=O)N[C@H](Cc1ccc2ccccc2c1)C(=O)N[C@H](Cc1ccc2ccccc2c1)C(=O)N[C@H](Cc1ccc(O)cc1)C(=O)N[C@@H](CO)C(=O)N[C@@H](Cc1ccc(O)cc1)C(=O)N[C@H](CCCN=C(N)N)C(=O)N[C@@H](Cc1ccccc1)C(=O)N[C@@H](CCCN=C(N)N)C(=O)N1CCC[C@H]1C(=O)N[C@H](C)C(N)=O,Antiovulatory activity,[3],9%
same,Antiovulatory activity,[4],100%
same,Antiovulatory activity,[5],38%
CC(=O)N[C@H](Cc1ccc2ccccc2c1)C(=O)N[C@H](Cc1ccccc1)C(=O)N[C@H](Cc1ccccc1)C(=O)N[C@@H](CO)C(=O)N[C@@H](Cc1ccc(O)cc1)C(=O)N[C@H](CCCN=C(N)N)C(=O)N[C@@H](Cc1ccccc1)C(=O)N[C@@H](CCCN=C(N)N)C(=O)N1CCC[C@H]1C(=O)N[C@H](C)C(N)=O (HELM PEPTIDE1{[ac].[O=C([C@@H](Cc1ccc2ccccc2c1)N[*:1])[*:2]].[dF].[dF].S.Y.[dR].F.R.P.[dA].[am]}$$$$V2.0),Antiovulatory activity,[6],100%
same,Antiovulatory activity,[7],56%
CC(=O)N[C@H](Cc1ccc2ccccc2c1)C(=O)N[C@H](Cc1ccc(Cl)cc1)C(=O)N[C@H](Cc1ccc(O)cc1)C(=O)N[C@@H](CO)C(=O)N[C@@H](Cc1ccc(O)cc1)C(=O)N[C@H](CCCN=C(N)N)C(=O)N[C@@H](Cc1ccccc1)C(=O)N[C@@H](CCCN=C(N)N)C(=O)N1CCC[C@H]1C(=O)N[C@H](C)C(N)=O,Antiovulatory activity,[8],86%
CC(=O)N[C@H](Cc1ccc2ccccc2c1)C(=O)N[C@H](Cc1ccc(Cl)cc1)C(=O)N[C@H](Cc1c[nH]c2ccccc12)C(=O)N[C@@H](CO)C(=O)N[C@@H](Cc1ccc(O)cc1)C(=O)N[C@H](CCCN=C(N)N)C(=O)N[C@@H](CC(C)C)C(=O)N[C@@H](CCCN=C(N)N)C(=O)N1CCC[C@H]1C(=O)N[C@H](C)C(N)=O (HELM PEPTIDE1{[ac].[O=C([C@@H](Cc1ccc2ccccc2c1)N[*:1])[*:2]].[O=C([C@@H](Cc1ccc(Cl)cc1)N[*:1])[*:2]].[dW].S.Y.[dR].L.R.P.[dA].[am]}$$$$V2.0),Antiovulatory activity,[9],77%
CC(=O)N[C@H](Cc1ccc2ccccc2c1)C(=O)N[C@H](Cc1ccc(Cl)cc1)C(=O)N[C@H](Cc1c[nH]c2ccccc12)C(=O)N[C@@H](CO)C(=O)N[C@@H](Cc1ccc(O)cc1)C(=O)N[C@H](CCCN=C(N)N)C(=O)N[C@@H](Cc1ccccc1)C(=O)N[C@@H](CCCN=C(N)N)C(=O)N1CCC[C@H]1C(=O)N[C@H](C)C(N)=O (HELM PEPTIDE1{[ac].[O=C([C@@H](Cc1ccc2ccccc2c1)N[*:1])[*:2]].[O=C([C@@H](Cc1ccc(Cl)cc1)N[*:1])[*:2]].[dW].S.Y.[dR].F.R.P.[dA].[am]}$$$$V2.0),Antiovulatory activity,[10],64%
